Screening results as filed in PubChem BioAssay.
Neddylation inh: inhibitors of human cullin neddylation; P61081+Q13564; TR-FRET cullin neddylation, biochemical; calls only at 25 µM; 360,000 compounds, 0.58% hits; in the data active = inhibition above about 36%
Target sequence (P61081 whole entry, looked up): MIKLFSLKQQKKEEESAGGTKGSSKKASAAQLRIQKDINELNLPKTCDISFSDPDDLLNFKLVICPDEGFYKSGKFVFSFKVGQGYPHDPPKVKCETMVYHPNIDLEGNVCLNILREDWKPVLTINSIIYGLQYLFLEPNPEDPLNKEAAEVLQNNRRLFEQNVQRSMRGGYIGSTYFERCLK
Target sequence (Q13564 whole entry, looked up): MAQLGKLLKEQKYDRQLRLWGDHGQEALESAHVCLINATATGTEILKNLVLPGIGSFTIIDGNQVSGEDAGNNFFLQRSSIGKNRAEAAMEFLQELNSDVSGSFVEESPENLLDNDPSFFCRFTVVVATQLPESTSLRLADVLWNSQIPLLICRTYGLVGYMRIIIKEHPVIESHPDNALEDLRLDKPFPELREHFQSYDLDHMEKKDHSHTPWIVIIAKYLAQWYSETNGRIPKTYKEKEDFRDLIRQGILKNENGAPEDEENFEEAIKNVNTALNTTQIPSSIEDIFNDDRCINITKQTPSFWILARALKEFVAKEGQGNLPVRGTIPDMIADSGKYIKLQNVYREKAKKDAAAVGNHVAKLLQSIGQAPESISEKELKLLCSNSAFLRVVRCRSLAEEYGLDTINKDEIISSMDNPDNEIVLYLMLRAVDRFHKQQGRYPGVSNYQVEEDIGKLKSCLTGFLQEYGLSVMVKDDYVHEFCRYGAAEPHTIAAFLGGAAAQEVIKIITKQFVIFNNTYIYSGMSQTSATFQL
SKN-1 block: blocks SKN-1 activity in C. elegans; C. elegans VP596 Pgst-4::GFP/RFP ratio, acrylamide-induced, 24 h; 360,000 compounds, 0.49% hits; inhibition, % at 21.8 µM;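 active = interference check ratio from 0.5 to 1.5 plus GFP to RFP signal ratio inhibition reaching or exceeding a fixed threshold, cut at about 30% in these data, passing the limit was not always enough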
Tn7 DDE FP: disrupts Tn7 cyclic peptide binding to fibrin D-Dimer-E complex; P02675; FP displacement of FITC-Tn7 peptide from fibrin DD(E); 0% = median of compound wells per plate; inhibition, % at 8.3 µM; 370,000 compounds, 0.13% hits; AID 720508;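 active = inhibition above the mean of compounds falling within the control limits plus 3 SD of them, cut at about 14% in these data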
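Assay system: Human clot-derived fibrin DD(E) complex | Buffer or medium: Tris/NaCl/CaCl2 buffer, pH 7.8 | Repeats: One replicate per compound | Benchmarks: Aha-Tn7 high control | Measure: % inhibition scaled between sample-field median and high-control FP | Schedule: 10 min plus 3 h, room temperature | Signal: Fluorescence polarization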
DDE Tn6 FP inh: DD(E)-Tn6 binding inhibition, primary FP screen. Fibrin DD(E) TRITC-Tn6 fluorescence polarization displacement. inhibition, % at 8.3 µM. 370,000 compounds, 0.21% hits. AID 720509;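 active = inhibition above a per-campaign cutoff: mean of compounds within control limits plus 3 SD, cut at about 15% in these data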
MT1-MMP act inh: inhibitors of human MT1-MMP activation; P50281; HT1080 RFP-PRO-GFP cells, GFP/RFP ratio fluorescence, overnight; percent of plate control window, DMSO zero; GFP/RFP ratio change, % at 20 µM; 360,000 compounds, 0.061% hits; AID 651647;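 active = GFP/RFP ratio change of at least 30% with cell ATP level not reduced by more than half and red fluorescence within 50% of control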
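Assay system: RFP-PRO-GFP reporter HT1080 cells; read-out basis: GFP/RFP fluorescence ratio; benchmarks: DMSO wells and RFP-L50D-GFP cells; doses: 20 µM single dose, 1% DMSO; schedule: overnight cell settling, then overnight compound exposure, 37 °C, 5% CO2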
KLK7 zymogen act: activates the human kallikrein-7 zymogen. purified proKLK7, EDANS-DABCYL substrate fluorescence; 100% is mature enzyme control, 0% vehicle. P49862. activation, % at 7 µM. 370,000 compounds, 0.9% hits. AID 652039;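 active = activation above the mean of all tested compounds plus 3 SD, computed per campaign excluding outliers beyond control limits, cut at about 13% in these data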
Hits are given with their value; 0 = inactive; - = no result given; + = active, no number; ! = repeats disagree. Rows were chosen to be rich in hits. Some 2.2% of all compounds tested hit in one or more screens of this group.

SMILES	Neddylation inh	SKN-1 block	Tn7 DDE FP	DDE Tn6 FP inh	MT1-MMP act inh	KLK7 zymogen act
O=C(CSc1nc2ccccc2o1)c1ccc2c(c1)OCCO2	0	36.6	0	0	0	0
CC[n+]1ccccc1/C=C/c1ccc(N(C)C)cc1	0	40.7	0	0	0	0
CC1(OC(=O)C2CCCC2)C(=O)C=C2C=C3CCCCN3C=C2C1=O (stereo unspecified)	0	0	-	-	0	-
FCCCOc1ccc(/C=N/OCc2ccc(Cl)cc2)cc1	0	41.6	0	0	0	0
Cc1coc2c1c(C)cc1oc(=O)c(CC(=O)N[C@@H](CC(C)C)C(=O)O)c(C)c12	-	0	0	0	0	0
CC(C)COP(=O)(c1ccc(N(C)C)cc1)C(O)c1ccccc1 (stereo unspecified)	0	0	0	0	0	0
O=C(Cc1ccc([N+](=O)[O-])cc1)Nc1cccc(C(=O)N2CCCC2)c1	0	0	0	0	0	0
CN(Cc1ccccc1)S(=O)(=O)c1ccc(Cl)c(C(=O)NCc2ccncc2)c1	0	0	0	0	0	0
FCCCOc1ccc(-c2ccnc(-c3ccccc3)n2)cc1	0	57	0	0	0	0
COc1cc(OC)cc(C(=O)N[C@H](C(=O)N2CCc3ccccc32)C(C)C)c1	0	0	0	0	0	0
Cc1ccc(-n2ncc3c2CC(C)(C)CC3NC(=O)CCc2ccc(=O)[nH]n2)cc1 (stereo unspecified)	0	0	0	0	0	0
C=CC(C)(O)CCC=C(C)C (stereo unspecified)	0	0	0	0	0	0
CCOC(=O)C1=CCN(S(=O)(=O)c2ccccc2C)C1c1cccc(F)c1 (stereo unspecified)	0	0	0	0	0	0
CCCn1c(SCC(=O)Nc2ccc3c(c2)OCO3)n[nH]c1=O	0	0	0	0	0	0
O=C(CSc1nc2ccccc2o1)c1ccccc1	0	0	0	0	0	0
Cc1cc(C)cc(Oc2coc3cc(OC(=O)c4cccnc4)ccc3c2=O)c1	-	0	0	0	0	0
c1ccc(OCc2nc(-c3cccs3)no2)cc1	0	39.9	0	0	0	0
Cc1cc(C)c(-c2c(O)c3cccc4c3n(c2=O)CCC4)c(C)c1	0	0	0	0	0	0
Cn1cc(C(=O)N/N=C/c2cccs2)c2ccccc21	0	0	0	0	0	0
O=C(Nc1ccc(Cl)cc1)Nc1ccc(Br)cn1	0	37.1	0	0	0	0
CCN(CC)C(=O)c1[nH]cnc1C(=O)N[C@@H](Cc1ccccc1)C(=O)OCc1ccccc1	0	0	0	0	0	0
O=C(Nc1cccc(-c2csc(Nc3ccccc3)n2)c1)c1ccccc1	0	46.5	0	0	0	0
Cc1cc(=O)oc2c(CN(CC(C)C)CC(C)C)c(O)ccc12	-	-	0	0	-	34.8
C[C@H](NC(=O)c1[nH]cnc1C(=O)Nc1ccc(Cl)cc1)C(=O)OC(C)(C)C	0	36	-	-	0	-
O=C(C1CCN(S(=O)(=O)c2c(Cl)cccc2Cl)CC1)N1CCCC1	0	35	0	0	0	0
SMILES	Neddylation inh	SKN-1 block	Tn7 DDE FP	DDE Tn6 FP inh	MT1-MMP act inh	KLK7 zymogen act
N#Cc1c(C(F)(F)F)cc(-c2ccccc2Cl)[nH]c1=O	-	0	0	0	0	0
COc1ccc2c(c1OC)C(=O)OC2Nc1nc(-c2ccc(-c3ccccc3)cc2)cs1 (stereo unspecified)	-	64.7	0	0	0	0
COc1ccc(-c2cc(C(=O)N3CCCCC3)c3ccccc3n2)cc1OC	+	0	0	0	0	0
CCN1C(=O)c2cccc3c(S(=O)(=O)N(C(C)=O)c4ccc(OC(C)=O)cc4)ccc1c23	+	0	0	0	0	0
Cc1ccc(NC(=O)CNC(=O)c2cccs2)cc1S(=O)(=O)Nc1ccc(Cl)cc1	0	41	0	0	0	0
Cc1cccc(NS(=O)(=O)c2ccc(C(C)(C)C)cc2)n1	0	0	0	0	0	0
CN(C)c1ccc(N=Nc2ccc(C(=O)O)cc2)cc1	0	41	0	0	0	0
CNc1ccc2ncc(-c3ccc(OC)c(OC)c3)n2n1	-	0	0	0	0	45.0
COc1ccc(-c2cc(C(=O)N3CCC3)c3ccccc3n2)cc1OC	0	0	0	0	0	0
Cc1ccc(C(=O)N/C(=C/c2ccc(-c3cccc([N+](=O)[O-])c3)o2)C(=O)NC(C)C)cc1	0	0	0	0	0	0
O=c1cc(-c2ccccc2)oc2ccc(O)cc12	0	0	0	0	0	0
CCN(CC)C(=O)COC(=O)c1cc(-c2ccc(OC)cc2)nc2ccccc12	-	0	0	0	0	0
Cc1cc(NC(=O)CSc2nc3ccccc3c(=O)n2Cc2ccc(F)cc2)no1	0	32	0	0	0	0
Oc1ccc(/C=C/c2ccnc3ccccc23)cc1	0	0	0	0	0	0
CC1CCN(S(=O)(=O)c2ccc(C(=O)N3CCOCC3)cc2)CC1	0	38.7	0	0	0	0
Cc1sc(NC(=O)c2ccco2)c(CN2CCN(c3ccccn3)CC2)c1C	+	0	-	-	0	-
Cc1ccc2cc3cc(C(=O)N4CC(C)CC(C)C4)oc3nc2c1 (stereo unspecified)	0	38.8	0	0	0	0
c1ccc(-n2nc3c(ccc4cnnc43)[nH]2)cc1	-	31	0	0	0	0
CC1CCCN(Cc2c(O)ccc3c4c(c(=O)oc23)CCCC4)C1 (stereo unspecified)	0	0	0	0	0	101.2
COc1cc(/C=C2\C(=N)N3N=C(N4CCOCC4)SC3=NC2=O)ccc1OC(=O)c1ccccc1	0	0	0	0	0	0
COc1ccccc1-n1cnc2sc(-c3ccccc3)cc2c1=O	0	0	0	0	0	0
FC(F)(F)c1ccc(-c2csc(-c3ccno3)n2)cc1	0	44.0	0	0	0	0
CCn1c(SCC(=O)Nc2ccc(NC(=O)c3ccco3)cc2)nnc1-c1cccs1	0	0	0	0	0	100
CN1CCN(c2ccccc2NC(=O)c2ccc(-c3ccc(Cl)c(Cl)c3)o2)CC1	+	0	0	0	0	0
COc1ccc(CN(C)CC(O)COC(c2ccc(OC)cc2)c2ccc(OC)cc2)cc1 (stereo unspecified)	0	0	0	0	0	0
SMILES	Neddylation inh	SKN-1 block	Tn7 DDE FP	DDE Tn6 FP inh	MT1-MMP act inh	KLK7 zymogen act
O=[N+]([O-])c1ccc(N2CCN(S(=O)(=O)c3cnc[nH]3)CC2)cc1	0	0	0	0	0	0
N#C/C(=C/c1ccco1)c1nc2ccccc2s1	0	86	0	0	0	0
CCc1nc2c(OCCOc3ccccc3)cccn2c1N(C)C(=O)C1CC1	0	0	-	-	0	-
O=C(OCCN1CCN(C2CN(Cc3cn(Cc4ccccc4Cl)nn3)S(=O)(=O)C2)CC1)c1cccs1 (stereo unspecified)	-	-	0	0	-	0
Cc1cc2cc(CNC(=S)Nc3ccc(OC(F)(F)F)cc3)ccc2n1C	0	57.5	0	0	0	0
N#Cc1c(C(F)(F)F)cc(-c2ccccc2)[nH]c1=O	-	0	0	0	0	25.5
C=C(C)C(=O)Nc1ccc(OC(F)(F)C(F)F)c(NC(=O)C(=C)C)c1	0	0	0	0	0	0
O=C(CSCc1cnn(-c2ccccc2)c1-n1cccc1)N1CCN(Cc2ccccc2)CC1	0	0	0	0	0	0
CC1CCCCC1NC(=O)CN1c2cccc3cccc(c23)S1(=O)=O (stereo unspecified)	+	0	0	0	0	0
CC1(C)CC(=O)C=C(c2ccc3ccccc3c2)C1	-	0	0	0	0	0
COc1cc2ccccc2cc1C(=O)Nc1cc(C)ccn1	0	0	0	0	0	0
